# Experiments:
# [1] = target: T1, DNA topoisomerase 1 (Homo sapiens) (UniProt P11387); assay: Inhibition of recombinant human DNA topoisomerase-1 assessed as relaxation of supercoiled DNA pBR322 at 100 uM after 30 mins by agarose gel electrophoresis relative to control
# T1 sequence (whole entry): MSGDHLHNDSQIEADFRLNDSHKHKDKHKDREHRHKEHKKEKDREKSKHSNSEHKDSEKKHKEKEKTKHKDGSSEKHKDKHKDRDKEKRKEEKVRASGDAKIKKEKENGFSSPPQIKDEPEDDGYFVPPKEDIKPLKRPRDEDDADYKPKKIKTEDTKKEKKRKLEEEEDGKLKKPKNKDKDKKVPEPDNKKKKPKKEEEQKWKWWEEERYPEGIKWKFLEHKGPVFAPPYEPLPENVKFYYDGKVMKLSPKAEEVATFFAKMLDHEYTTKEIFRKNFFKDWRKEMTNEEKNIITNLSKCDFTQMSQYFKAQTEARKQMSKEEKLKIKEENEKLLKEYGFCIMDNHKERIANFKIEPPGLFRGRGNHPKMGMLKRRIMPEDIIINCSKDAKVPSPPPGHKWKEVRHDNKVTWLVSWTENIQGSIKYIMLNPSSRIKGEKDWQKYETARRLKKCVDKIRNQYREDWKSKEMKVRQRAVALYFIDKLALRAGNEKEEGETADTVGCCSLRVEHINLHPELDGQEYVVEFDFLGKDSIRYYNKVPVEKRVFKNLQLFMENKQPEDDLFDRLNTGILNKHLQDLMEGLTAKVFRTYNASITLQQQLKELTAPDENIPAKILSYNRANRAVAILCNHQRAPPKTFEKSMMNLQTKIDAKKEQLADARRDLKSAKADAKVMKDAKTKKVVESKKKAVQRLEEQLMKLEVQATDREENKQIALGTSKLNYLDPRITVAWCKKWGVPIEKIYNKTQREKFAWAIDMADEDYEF
# In short: (§1)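 Relaxation assay with 100 ng pBR322 plasmid DNA and 1 unit recombinant human topo I. Buffer was 10 mM Tris–HCl pH 7.9, 150 mM NaCl, 0.1% BSA, 1 mM spermidine and 5% glycerol, incubated 37 °C for 30 min with or without compound. Products were run on a 1% agarose gel in TAE at 15 V for 7 h and stained with ethidium bromide (0.5 µg/mL) for 30 min.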
# [2] = target: T1, DNA topoisomerase 1 (Homo sapiens); assay: Inhibition of recombinant human DNA topoisomerase-1 assessed as relaxation of supercoiled DNA pBR322 at 20 uM after 30 mins by agarose gel electrophoresis relative to control; in short: as §1
# [3] = target: DNA topoisomerase 2-alpha (Homo sapiens) (UniProt P11388); assay: Inhibition of recombinant human DNA topoisomerase-2alpha using supercoiled pBR322 plasmid DNA as substrate at 100 uM after 30 mins by agarose gel electrophoresis relative to control
# In short: (§2)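 200 ng supercoiled pBR322 with 1 unit human topo II, incubated 30 min at 30 °C with or without compound in 10 mM Tris–HCl pH 7.9, 50 mM NaCl, 5 mM MgCl2, 1 mM EDTA, 1 mM ATP and 15 µg/mL BSA. Reaction was stopped with 7 mM EDTA and run on 1% agarose in TAE at 25 V. Gel was stained with ethidium bromide, visualized under UV, and supercoiled DNA quantitated densitometrically.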
# [4] = target: DNA topoisomerase 2-alpha (Homo sapiens) (UniProt P11388); assay: Inhibition of recombinant human DNA topoisomerase-2alpha using supercoiled pBR322 plasmid DNA as substrate at 20 uM after 30 mins by agarose gel electrophoresis relative to control; in short: as §2
# DU-145 = assay: Cytotoxicity against human DU145 cells measured on day 4 by CCK8 assay; type: functional, cell-based; details: DU-145, 96 h
# In short: (§3)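 Cells seeded at […], grown overnight in medium with 10% FBS at 37 °C under 5% CO2. On day 2 they were serum-starved 4 h, then exposed to graded compound concentrations. On day 4 CCK-8 was added for a further 4 h and absorbance read at 450 nm. IC50 came from a four-parameter logistic fit, mean ± SD of three experiments in triplicate.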
# HCT-15 = assay: Cytotoxicity against human HCT15 cells measured on day 4 by CCK8 assay; type: functional, cell-based; details: HCT-15, 96 h; in short: as §3
# T47D = assay: Cytotoxicity against human T47D cells measured on day 4 by CCK8 assay; type: functional, cell-based; details: 96 h; in short: as §3
# HeLa = assay: Cytotoxicity against human HeLa cells measured on day 4 by CCK8 assay; type: functional, cell-based; details: 96 h; in short: as §3
# DNA topoisomerase 2-alpha (Homo sapiens), sequence (P11388 whole entry): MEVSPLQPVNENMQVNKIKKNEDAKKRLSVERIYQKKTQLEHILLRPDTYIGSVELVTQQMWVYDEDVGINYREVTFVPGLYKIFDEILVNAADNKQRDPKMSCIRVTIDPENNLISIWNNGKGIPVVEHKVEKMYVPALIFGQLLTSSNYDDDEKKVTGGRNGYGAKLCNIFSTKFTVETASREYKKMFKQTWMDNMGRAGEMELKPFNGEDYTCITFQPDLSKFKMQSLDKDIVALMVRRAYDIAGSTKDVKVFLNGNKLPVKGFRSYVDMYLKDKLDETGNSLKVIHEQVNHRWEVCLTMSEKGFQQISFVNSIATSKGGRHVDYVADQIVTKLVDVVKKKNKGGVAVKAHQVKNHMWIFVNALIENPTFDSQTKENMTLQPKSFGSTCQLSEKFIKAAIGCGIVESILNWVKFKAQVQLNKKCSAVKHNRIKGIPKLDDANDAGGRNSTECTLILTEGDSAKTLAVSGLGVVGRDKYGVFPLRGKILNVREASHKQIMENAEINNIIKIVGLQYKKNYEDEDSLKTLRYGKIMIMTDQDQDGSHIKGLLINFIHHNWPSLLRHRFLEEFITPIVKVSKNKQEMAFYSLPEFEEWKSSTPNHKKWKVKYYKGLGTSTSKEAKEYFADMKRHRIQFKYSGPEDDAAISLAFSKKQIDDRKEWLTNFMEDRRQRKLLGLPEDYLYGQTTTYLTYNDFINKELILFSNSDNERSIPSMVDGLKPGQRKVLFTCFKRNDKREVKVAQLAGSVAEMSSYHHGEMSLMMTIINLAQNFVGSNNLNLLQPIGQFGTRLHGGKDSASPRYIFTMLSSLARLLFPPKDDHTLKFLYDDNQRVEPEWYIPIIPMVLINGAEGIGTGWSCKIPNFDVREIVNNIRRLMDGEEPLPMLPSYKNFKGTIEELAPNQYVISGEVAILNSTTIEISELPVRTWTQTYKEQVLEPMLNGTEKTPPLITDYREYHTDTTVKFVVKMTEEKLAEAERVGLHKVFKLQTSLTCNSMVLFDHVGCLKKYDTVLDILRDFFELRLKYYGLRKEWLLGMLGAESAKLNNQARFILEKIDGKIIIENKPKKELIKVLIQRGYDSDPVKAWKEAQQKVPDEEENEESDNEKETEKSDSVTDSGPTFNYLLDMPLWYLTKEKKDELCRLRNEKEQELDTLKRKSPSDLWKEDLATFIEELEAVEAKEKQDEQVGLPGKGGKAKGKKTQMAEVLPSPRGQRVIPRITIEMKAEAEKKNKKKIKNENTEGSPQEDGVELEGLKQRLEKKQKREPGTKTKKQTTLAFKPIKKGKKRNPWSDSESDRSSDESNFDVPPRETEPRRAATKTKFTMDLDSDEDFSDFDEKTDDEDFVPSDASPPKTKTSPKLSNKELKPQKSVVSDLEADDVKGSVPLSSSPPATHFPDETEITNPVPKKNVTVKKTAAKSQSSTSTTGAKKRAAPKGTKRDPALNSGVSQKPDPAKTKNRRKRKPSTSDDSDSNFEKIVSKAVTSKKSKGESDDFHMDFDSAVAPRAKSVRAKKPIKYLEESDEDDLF
inhibition [1] [%],inhibition [2] [%],inhibition [3] [%],inhibition [4] [%],SMILES,IC50 (DU-145) [µM],IC50 (HCT-15) [µM],IC50 (T47D) [µM],IC50 (HeLa) [µM]
90.1,0,81.2,21.5,Oc1cccc(-c2cc(-c3ccco3)cc(-c3ccccc3O)n2)c1,1.79,> 50,0.82,> 50
91.7,0,78.3,22.3,Oc1cccc(-c2cc(-c3cccs3)cc(-c3cccc(O)c3)n2)c1,1.63,3.48,0.77,1.69
72.2,2,76.4,30.2,Oc1ccc(-c2cc(-c3cccs3)cc(-c3ccccc3O)n2)cc1,> 50,> 50,> 50,> 50
30.1,3.9,69.3,12.8,Oc1ccc(-c2cc(-c3ccoc3)cc(-c3ccccc3O)n2)cc1,28,> 50,> 50,> 50
86.3,0.9,74.6,30.3,Oc1ccc(-c2cc(-c3cccs3)cc(-c3ccc(O)cc3)n2)cc1,2.19,> 50,11.7,> 50

# Second part, the compound before the results:
SMILES,inhibition [1] [%],inhibition [2] [%],inhibition [3] [%],inhibition [4] [%],IC50 (DU-145) [µM],IC50 (HCT-15) [µM],IC50 (T47D) [µM],IC50 (HeLa) [µM]
Oc1cccc(-c2cc(-c3cccnc3)cc(-c3ccccc3O)n2)c1,1.9,0,55.2,8.1,5.58,8.28,6.23,7.53
Oc1ccc(-c2cc(-c3ccsc3)cc(-c3ccc(O)cc3)n2)cc1,61.7,7.5,81.2,57.9,2.06,1.04,1.77,4.37
Oc1ccccc1-c1cc(-c2ccco2)cc(-c2ccccc2O)n1,89.1,0.2,52.2,13.3,> 50,> 50,> 50,> 50
Oc1cccc(-c2cc(-c3ccsc3)cc(-c3cccc(O)c3)n2)c1,59.2,4.5,88.1,23,1.31,1.63,1.51,16.6

# Reference: ChEMBL document CHEMBL3585276, “Topoisomerase I and II inhibitory activity, cytotoxicity, and structure-activity relationship study of dihydroxylated 2,6-diphenyl-4-aryl pyridines” (Bioorg Med Chem, 2015)
